A short description of test [1]: Antioxidant activity assessed as ABTS radical scavenging activity. The test is classed as functional. Put shortly:
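ABTS radical cation generated from 7.5 mM ABTS with 2.5 mM […], then diluted. Various concentrations of vehicle, test agents or Trolox (positive control) were mixed with an equal volume of the diluted radical solution for 6 min. Remaining radical was read as absorbance at 734 nm. EC50 calculated, mean ± SD (n=6).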

A short description of test [2]: Antiplatelet activity against citreated rabbit platelet assessed as arachidonic acid-induced platelet aggregation. The settings on record: Oryctolagus cuniculus. It is filed as functional, cell-based. Put shortly: (§1)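 Washed platelets from fresh rabbit blood, preincubated 2 min at 37 °C with various compound concentrations or 0.5% DMSO (control), then challenged with arachidonic acid or U46619. Turbidimetric aggregation: platelet suspension set as 0% and platelet-free Tyrode solution as 100%. Inhibition % = [1 − sample/control aggregation] × 100. IC50 reported as mean ± SD (n=4).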

The nature of test [3]: Antiplatelet activity against citreated rabbit platelet assessed as inhibition of 9,11-dideoxy-11 alpha, 9 alpha epoxy-methanoprostaglandin F2alpha-induced platelet aggregation. The settings on record: Oryctolagus cuniculus. The test is classed as functional, cell-based. Put shortly: as §1

A word on the EC50: it is the midpoint of the concentration-response curve. What is called IC50 is the midpoint of a concentration-inhibition curve.

Molecules are shown by their SMILES. Where only a bound is given, the exact number is not on record here.

Take `Oc1ccc([C@H]2Oc3cc(O)cc(/C=C/c4ccc5c(c4)[C@H](c4cc(O)cc6c4[C@H](c4cc(O)cc(O)c4)[C@@H](c4ccc(O)cc4)O6)[C@H](c4ccc(O)cc4)O5)c3[C@@H]2c2cc(O)cc(O)c2)cc1`: the EC50 in test [1] amounted to 4.8 µM. Moreover, the results for the IC50 in test [2] and in test [3] were 5.7 µM and 3.9 µM, respectively.

In the case of `O=Cc1ccc2c(c1)C(c1cc(O)cc3c1[C@H](c1cc(O)cc(O)c1)[C@@H](c1ccc(O)cc1)O3)[C@H](c1ccc(O)cc1)O2` (some centres undefined), the EC50 in test [1] came out at 4.4 µM. Further, the IC50 in test [2] was 7 µM; in test [3] it was 3.1 µM.

On to `Oc1ccc(/C=C/c2cc(O)cc3c2[C@H](c2cc(O)cc(O)c2)[C@@H](c2ccc(O)cc2)O3)cc1`, for which the EC50 in test [1] came out at 2.8 µM. Besides, the IC50 in test [2] and in test [3] was above 100 µM throughout.

For the compound `Oc1ccc([C@@H]2c3c(O)cc4c5c3[C@@H]([C@@H](c3ccc(O)cc3)c3c(O)cc(O)cc3[C@@H]5[C@@H](c3ccc(O)cc3)O4)[C@H]2c2cc(O)cc(O)c2)cc1` [AMPELOPSIN C], the EC50 in test [1] stood at 5.4 µM. For the same compound, the figures for the IC50 in test [2] and in test [3] were 8.1 µM and 5.9 µM, respectively.

For the compound `CC(=O)Oc1ccccc1C(=O)O` [ASPIRIN], in test [2], the IC50 came out at 32.7 µM.

As for `Oc1ccc(/C=C/c2cc(O)cc3c2[C@@H](c2cc(O)cc4c2[C@H](c2cc(O)cc5c2[C@@H](c2cc(O)cc(O)c2)[C@H](c2ccc(O)cc2)O5)[C@@H](c2ccc(O)cc2)O4)[C@H](c2ccc(O)cc2)O3)cc1` [MIYABENOL A], in test [1], the concentration giving a half-maximal response (EC50) worked out at 6.6 µM. In addition, the half-inhibitory concentration (IC50) in test [2] worked out at 9 µM; in test [3] it was 7.5 µM.

For `Cc1c(C)c2c(c(C)c1O)CCC(C)(C(=O)O)O2` (centres undefined) [TROLOX], in test [1], the EC50 worked out at 28.4 µM.

With `Oc1ccc([C@H]2c3c(O)cc(O)cc3[C@H]3c4c(cc(O)cc4[C@@H]2c2cc(/C=C/c4cc(O)cc5c4[C@H](c4cc(O)cc(O)c4)[C@@H](c4ccc(O)cc4)O5)ccc2O)O[C@@H]3c2ccc(O)cc2)cc1` [VITISIN A], the EC50 in test [1] is 13.8 µM. Moreover, the IC50 in test [2] turned out to be 10.3 µM; in test [3] it was 13.3 µM.

Turning to `O=Cc1ccc(O)c([C@H]2c3cc(O)cc4c3[C@H](c3cc(O)cc(O)c3[C@@H]2c2ccc(O)cc2)[C@@H](c2ccc(O)cc2)O4)c1` [VITISINOL B], in test [1], the EC50 came out at 3.6 µM. The IC50 in test [2] was above 100 µM; in test [3], 7.8 µM.

For `O=C1C=C(/C=C/c2ccc(O)cc2)C[C@@H](c2cc(O)cc(O)c2)[C@H](c2ccc(O)cc2)C1` [VITISINOL C], in test [1], the EC50 is 4.5 µM. Moreover, the IC50 in test [2] came to 13.4 µM; in test [3], 10.5 µM.

Regarding `O=C1C=C(/C=C/c2ccc(O)cc2)[C@H]2C(=O)[C@@H]1[C@H](c1ccc(O)cc1)[C@H]2c1cc(O)cc(O)c1` [VITISINOL D], the EC50 in test [1] amounted to 4.1 µM. For the same compound, the IC50 in test [2] is 15 µM; in test [3], 5.7 µM.

(Values after ChEMBL document CHEMBL1142581, “Resveratrol derivatives from the roots of Vitis thunbergii” (J Nat Prod, 2005).)
